The record followed here is ChEMBL document CHEMBL1687733, “Topoisomerase I gene mutations at F270 in the large subunit and N184 in the small subunit contribute to the resistance mechanism of the unicellular parasite Leishmania donovani towards 3,3'-diindolylmethane” (Antimicrob Agents Chemother, 2009).

A short description of series [1]: Binding affinity to recombinant wild type Leishmania donovani AG83 topoisomerase 1b after 24 hrs by equilibrium dialysis method. (In equilibrium dialysis only unbound substance equilibrates across the membrane.)
In series [2] the test system is Leishmania donovani. Kind of series: Antimicrobial activity against wild type Leishmania donovani AG83 transfected with drug-resistant Leishmania donovani LdDR50 topoisomerase 1 wild type large subunit and N184S mutant in small subunit assessed as inhibition of parasite growth at 20 uM after 24 hrs by MTT assay. It is filed as functional. Particulars: AG83, 24 h. The method, boiled down: (§1)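 WT promastigotes transfected by electroporation with mutant large-subunit (pXG-HYG, hygromycin selection) and/or small-subunit (pXG-GFP2+, G418 selection) topoisomerase I genes. Grown with DIM 1–20 μM for 24 h; MTT read-out, growth as % of optical density of untreated WT parasites.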

Series [3] concerns Leishmania donovani. Briefly: Ratio of KD for drug-resistant Leishmania donovani LdDR50 topoisomerase 1b to KD for wild type Leishmania donovani AG83 topoisomerase 1b.
For series [4], the target named is DNA topoisomerase type IB small subunit (Leishmania donovani (strain BPK282A1), UniProt E9B7X3, N184S). Briefly: Binding affinity to recombinant drug-resistant Leishmania donovani LdDR50 topoisomerase 1b small subunit N184S mutant after 24 hrs by equilibrium dialysis method. The method, boiled down: (§2)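 Recombinant His-tagged subunits expressed in E. coli BL21(DE3) pLysS, purified on Ni-NTA then phosphocellulose, reconstituted 1:1. Enzyme 200 μM with DIM 1–20 μM in 20 mM Tris-HCl pH 7.5, 50 mM NaCl, 10 mM MgCl2 for 30 min at 37°C, then dialysed (12–14 kDa cutoff) 24 h at 25°C. Free DIM measured by absorbance (ε 6.6 × 10^4 M−1); KD from saturation plot.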

The test system of series [5] is Leishmania donovani. Kind of series: Antimicrobial activity against wild type Leishmania donovani AG83 assessed as inhibition of parasite growth after 24 hrs by MTT assay. It is filed as functional, organism-based. The method, boiled down:
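WT L. donovani promastigotes were harvested in exponential phase and seeded at 2 × 10^6 cells per well. They were exposed to DIM at 1, 5, 10, 15 and 20 μM, washed in PBS, and given MTT (10 μg/ml) for 4 h. Acidified isopropanol stop was followed by A570. Growth was expressed as % of the OD of untreated WT, from three experiments.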
In general terms: Formazan colour is commonly taken as a measure of viable cells.

Series [6] deals with Leishmania donovani. Kind of series: Antimicrobial activity against wild type Leishmania donovani AG83 transfected with drug-resistant Leishmania donovani LdDR50 topoisomerase 1 F270Lmutant in large subunit assessed as inhibition of parasite growth at 20 uM after 24 hrs by MTT assay. It is filed as functional. Particulars: AG83, 24 h. The method, boiled down: as §1
Series [7] has as its system Leishmania donovani. Briefly: Antimicrobial activity against wild type Leishmania donovani AG83 transfected with drug-resistant Leishmania donovani LdDR50 topoisomerase 1 K430N mutant in large subunit and wild type small subunit assessed as inhibition of parasite growth at 20 uM after 24 hrs by MTT assay. It is filed as functional. Particulars: AG83, 24 h. The method, boiled down:
as §1

The subject of series [8] is Leishmania donovani. Briefly: Antimicrobial activity against wild type Leishmania donovani AG83 transfected with drug-resistant Leishmania donovani LdDR50 topoisomerase 1 F270L, K430N mutant in large subunit assessed as inhibition of parasite growth at 20 uM after 24 hrs by MTT assay. The following applies: AG83, 24 h. It is filed as functional. The method, boiled down: as §1

In series [9] the test system is Leishmania donovani. Briefly: Inhibition of recombinant drug-resistant Leishmania donovani LdDR50 topoisomerase 1b-mediated relaxation of supercoiled pBluescript SK(+) DNA at up to 50 uM after 30 mins using ethidium bromide staining. The method, boiled down: (§3)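 Reconstituted recombinant enzyme (30 fmol) with 90 fmol supercoiled pBluescript SK(+) DNA (3:1 DNA:enzyme), 30 min at 37°C with DIM (1–50 μM for fully mutant enzyme; 10 μM for single-site mutants); 4% DMSO vehicle control. Products on 1% agarose, ethidium bromide (0.5 μg/ml) stained; supercoiled monomer band quantified.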

Series [10] concerns Leishmania donovani. Kind of series: Drug uptake in wild type Leishmania donovani AG83 at 20 uM after 30 mins by spectrophotometric analysis. It is filed as ADME, organism-based. The following applies: in vivo, 0.5 h. The method, boiled down:
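Log-phase promastigotes at 3 × 10^7 cells/ml with 20 μM DIM at 22°C; aliquots at 1, 5, 10, 20 and 30 min washed three times in ice-cold PBS pH 7.4 with 0.01 N HCl, sonicated. Cell-associated DIM quantified by equilibrium dialysis and absorbance at 280 nm; three experiments in duplicate.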

The test system of series [11] is T1, Leishmania donovani [K430N].
T1 sequence (whole entry): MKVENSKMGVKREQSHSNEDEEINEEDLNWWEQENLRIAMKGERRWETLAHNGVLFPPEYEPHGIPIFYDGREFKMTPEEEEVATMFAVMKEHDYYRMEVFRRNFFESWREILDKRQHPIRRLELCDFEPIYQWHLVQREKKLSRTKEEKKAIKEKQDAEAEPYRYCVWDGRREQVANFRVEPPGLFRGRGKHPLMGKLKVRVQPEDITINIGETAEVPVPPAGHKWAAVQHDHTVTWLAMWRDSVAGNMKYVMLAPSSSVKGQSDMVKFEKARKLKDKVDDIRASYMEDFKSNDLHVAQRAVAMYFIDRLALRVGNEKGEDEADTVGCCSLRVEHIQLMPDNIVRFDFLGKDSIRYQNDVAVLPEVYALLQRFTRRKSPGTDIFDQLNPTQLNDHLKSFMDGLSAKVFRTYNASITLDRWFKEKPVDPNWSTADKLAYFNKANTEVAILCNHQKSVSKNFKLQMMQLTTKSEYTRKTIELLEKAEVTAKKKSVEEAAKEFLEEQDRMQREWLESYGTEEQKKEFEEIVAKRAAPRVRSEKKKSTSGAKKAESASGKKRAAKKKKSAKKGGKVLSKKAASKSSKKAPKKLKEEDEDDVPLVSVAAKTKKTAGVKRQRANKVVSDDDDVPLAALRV
Briefly: Inhibition of recombinant drug-resistant Leishmania donovani LdDR50 topoisomerase 1b wild type small subunit and large subunit K430N mutant-mediated relaxation of supercoiled pBluescript SK(+) DNA at up to 50 uM after 30 mins using ethidium bromide staining. The method, boiled down: as §3

The target in a further series is DNA topoisomerase I (Leishmania donovani (strain BPK282A1), UniProt E9BRC0, F270L/K430N). Kind of series: Binding affinity to recombinant drug-resistant Leishmania donovani LdDR50 topoisomerase 1b large subunit F270L, K430N mutant after 24 hrs by equilibrium dialysis method. The method, boiled down: as §2
The test system of series [12] is Leishmania donovani. Kind of series: Inhibition of recombinant drug-resistant Leishmania donovani LdDR50 topoisomerase 1b large subunit F270L mutant and small subunit N184S mutant-mediated relaxation of supercoiled pBluescript SK(+) DNA at up to 50 uM after 30 mins using ethidium bromide staining. The method, boiled down: as §3

Active and inactive are the calls of the source.

As a reminder, the Kd is a measure of binding affinity in units of concentration. One may read the inhibition as the drop in the measured response relative to a control, in per cent. By IC50 is commonly meant the midpoint of a concentration-inhibition curve.

With `c1ccc2c(Cc3c[nH]c4ccccc34)c[nH]c2c1` [ARUNDINE], the Kd in series [1] amounted to 0.0097 µM; in series [4], 380 µM; at DNA topoisomerase I, 760 µM. Besides, the inhibition at 20 µM in the series on Leishmania donovani [2] was determined as 91%; in the series with Leishmania donovani [6], 34%; with Leishmania donovani [7] it was 94%; with Leishmania donovani [8], 34%. The Ratio with Leishmania donovani [3] amounted to 25000. Also, the inhibition entry in the series with Leishmania donovani [5] was “Dose-dependent effect”. For the same compound, the IC50 in the series with Leishmania donovani [5] (AG83, 24 h) came out at 1.25 µM. The inhibition entry in the series with Leishmania donovani [9] and in the series with Leishmania donovani [12] was “inactive” each time. In the series on Leishmania donovani [10], the Drug uptake result is recorded as “Active”. Besides, in [11], the inhibition entry is “Active”.
